Assay results from ChEMBL document CHEMBL4033794, “Discovery of Trifluoromethyl Glycol Carbamates as Potent and Selective Covalent Monoacylglycerol Lipase (MAGL) Inhibitors for Treatment of Neuroinflammation” (J Med Chem, 2018).
The source made the active and inactive calls. The rule behind the calls is not given here.

Key:
Monoglyceride lipase = molecular target: T1, Monoglyceride lipase (Homo sapiens, UniProt Q99685); test: Inhibition of recombinant human MAGL using fluorogenic-7HCA as substrate preincubated for 30 mins followed by substrate addition measured after 60 mins by fluorescence based assay
T1 sequence (Q99685 whole entry): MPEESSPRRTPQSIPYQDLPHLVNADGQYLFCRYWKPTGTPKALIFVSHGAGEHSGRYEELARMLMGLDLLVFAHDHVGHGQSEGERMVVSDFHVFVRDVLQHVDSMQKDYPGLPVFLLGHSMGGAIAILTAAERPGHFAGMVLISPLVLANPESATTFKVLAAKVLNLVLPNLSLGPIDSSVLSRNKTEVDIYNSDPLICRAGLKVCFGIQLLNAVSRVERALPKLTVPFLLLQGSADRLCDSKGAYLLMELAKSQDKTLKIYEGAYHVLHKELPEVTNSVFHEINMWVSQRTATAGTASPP

[1] = molecular target: T2, Fatty-acid amide hydrolase 1 (Homo sapiens, UniProt O00519); test: Inhibition of recombinant human FAAH using fluorogenic arachidonoyl-AMC as substrate preincubated for 30 mins followed by substrate addition measured after 60 mins by fluorescence based assay
T2 sequence (O00519 whole entry): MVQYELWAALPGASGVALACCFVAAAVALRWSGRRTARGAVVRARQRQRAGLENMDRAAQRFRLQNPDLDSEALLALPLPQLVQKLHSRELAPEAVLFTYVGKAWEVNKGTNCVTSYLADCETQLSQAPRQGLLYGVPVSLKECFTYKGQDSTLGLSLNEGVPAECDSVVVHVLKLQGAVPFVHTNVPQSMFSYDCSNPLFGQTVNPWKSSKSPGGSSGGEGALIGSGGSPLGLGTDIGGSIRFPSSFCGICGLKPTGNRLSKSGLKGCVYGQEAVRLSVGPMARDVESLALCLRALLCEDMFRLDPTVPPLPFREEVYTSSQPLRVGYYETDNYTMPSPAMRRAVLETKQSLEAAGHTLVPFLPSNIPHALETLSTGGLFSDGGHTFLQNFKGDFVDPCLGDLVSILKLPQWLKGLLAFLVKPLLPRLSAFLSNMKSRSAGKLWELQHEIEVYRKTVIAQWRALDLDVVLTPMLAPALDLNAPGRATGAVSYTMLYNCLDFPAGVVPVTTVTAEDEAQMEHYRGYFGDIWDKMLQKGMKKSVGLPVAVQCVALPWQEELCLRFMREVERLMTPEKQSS
How it was run: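 Human recombinant FAAH (0.0125 U final) in 50 mM Tris pH 9.0, 1 mM EDTA, preincubated 30 min at room temperature with compound (30 μM to 0.3 nM final); arachidonoyl-AMC 5 μM added, 60 min reaction, read Ex/Em 355/460. Inhibition vs no-compound and full-inhibition controls; four-parameter fit; geometric mean of ≥3 experiments.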

[2] = Lipophilicity, log D of the compound at pH 7.4 by shake flask method; assay type: physicochemical; conditions: buffer
[3] = molecular target: T3, Monoglyceride lipase (Homo sapiens) (UniProt Q99685); test: Inhibition of recombinant human MAGL assessed as Kintact to Ki ratio using fluorogenic-7HCA as substrate measured after 60 mins by fluorescence based assay
T3 sequence (whole entry): T1 sequence (Q99685 whole entry)
How it was run: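 Same MAGL fluorogenic setup (88 pM enzyme, 5 μM 7-HCA, HEPES pH 7.4 buffer) but substrate added immediately without preincubation; fluorescence read every minute to obtain progress curves across decreasing inhibitor concentrations; kobs derived per concentration and kinact/KI taken from plot of kobs versus concentration.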

[4] = Intrinsic clearance in human liver microsomes; assay type: ADME, microsome; conditions: read-out: CLH
How it was run: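 Substrate depletion in human liver microsomes; intrinsic clearance scaled to mL/min/kg.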

[5] = Lipophilicity, log D of the compound by HPLC analysis; assay type: physicochemical
How it was run: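 LogD determined by an HPLC-based (eLogD) method.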

[6] = molecular target: T4, CES1 (liver carboxylesterase 1) (Homo sapiens, UniProt P23141); test: (§1) Inhibition of human CES1 at 10 uM
T4 sequence (P23141 whole entry): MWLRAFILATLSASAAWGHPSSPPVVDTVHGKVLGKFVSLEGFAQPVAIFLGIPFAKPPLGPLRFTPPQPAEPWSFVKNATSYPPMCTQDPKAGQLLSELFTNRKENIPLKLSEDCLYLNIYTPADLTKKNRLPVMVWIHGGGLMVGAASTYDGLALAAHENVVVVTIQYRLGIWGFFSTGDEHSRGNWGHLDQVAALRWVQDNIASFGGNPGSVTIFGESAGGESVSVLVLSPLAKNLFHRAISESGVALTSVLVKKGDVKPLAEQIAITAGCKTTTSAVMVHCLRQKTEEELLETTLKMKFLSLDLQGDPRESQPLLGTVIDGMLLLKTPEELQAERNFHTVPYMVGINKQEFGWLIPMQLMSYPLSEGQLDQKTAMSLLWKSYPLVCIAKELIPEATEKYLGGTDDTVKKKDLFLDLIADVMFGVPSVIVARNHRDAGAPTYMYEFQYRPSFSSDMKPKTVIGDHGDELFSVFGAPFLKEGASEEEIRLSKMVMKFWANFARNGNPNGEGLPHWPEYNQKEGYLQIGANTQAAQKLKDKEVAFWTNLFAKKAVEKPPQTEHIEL
How it was run: (§2)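 Panel of 42 human serine hydrolases, each exposed to inhibitor at 10 µM; activity expressed as percent inhibition.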

Homo sapiens = organism: Homo sapiens; test: Selectivity ratio of IC50 for recombinant human FAAH to IC50 for recombinant human MAGL
[7] = molecular target: T5, Monoacylglycerol lipase ABHD6 (Homo sapiens) (UniProt Q9BV23); test: Inhibition of human ABHD6 at 10 uM; how it was run: as §2
T5 sequence (whole entry): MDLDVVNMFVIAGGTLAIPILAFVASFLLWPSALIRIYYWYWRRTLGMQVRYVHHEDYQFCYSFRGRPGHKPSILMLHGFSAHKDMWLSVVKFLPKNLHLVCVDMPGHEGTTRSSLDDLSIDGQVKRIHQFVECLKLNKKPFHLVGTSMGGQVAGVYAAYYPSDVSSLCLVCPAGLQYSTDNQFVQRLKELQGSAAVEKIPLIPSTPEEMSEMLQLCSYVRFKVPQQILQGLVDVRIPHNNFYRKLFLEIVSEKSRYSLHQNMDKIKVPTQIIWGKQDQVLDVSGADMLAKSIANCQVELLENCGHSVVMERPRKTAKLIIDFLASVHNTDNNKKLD

[8] = Kinetic solubility of the compound at pH 7.4; assay type: physicochemical; conditions: buffer, read-out: Kinetic_solubility
Liver carboxylesterase 1 = molecular target: T6, Liver carboxylesterase 1 (Homo sapiens, UniProt P23141); test: as §1; conditions: 10 µM; how it was run: as §2
T6 sequence (P23141 whole entry): T4 sequence (P23141 whole entry)

Cocaine esterase = molecular target: T7, Cocaine esterase (Homo sapiens, UniProt O00748); test: Inhibition of human CES2 at 10 uM; how it was run: as §2
T7 sequence (O00748 whole entry): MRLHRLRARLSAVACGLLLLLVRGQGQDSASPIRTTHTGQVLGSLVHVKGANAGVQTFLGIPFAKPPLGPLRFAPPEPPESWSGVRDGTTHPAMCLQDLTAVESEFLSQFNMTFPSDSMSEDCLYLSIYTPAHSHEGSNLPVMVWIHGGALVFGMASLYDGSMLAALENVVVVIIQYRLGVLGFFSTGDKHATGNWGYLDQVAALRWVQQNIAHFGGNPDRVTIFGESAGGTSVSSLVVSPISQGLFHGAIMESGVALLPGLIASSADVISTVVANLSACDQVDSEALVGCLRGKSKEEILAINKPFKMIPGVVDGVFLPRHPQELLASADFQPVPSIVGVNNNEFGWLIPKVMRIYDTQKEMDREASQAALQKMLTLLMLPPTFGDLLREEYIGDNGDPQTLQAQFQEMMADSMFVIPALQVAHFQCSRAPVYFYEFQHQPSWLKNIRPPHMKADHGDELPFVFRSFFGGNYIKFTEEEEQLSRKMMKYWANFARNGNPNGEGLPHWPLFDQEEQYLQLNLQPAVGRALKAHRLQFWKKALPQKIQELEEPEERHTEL

[9] = molecular target: T8, Fatty-acid amide hydrolase 1 (Homo sapiens) (UniProt O00519); test: Inhibition of human FAAH at 10 uM; how it was run: as §2
T8 sequence (whole entry): T2 sequence (O00519 whole entry)

[10] = molecular target: T9, Fatty-acid amide hydrolase 2 (Homo sapiens) (UniProt Q6GMR7); test: Inhibition of human FAAH2 at 10 uM; how it was run: as §2
T9 sequence (whole entry): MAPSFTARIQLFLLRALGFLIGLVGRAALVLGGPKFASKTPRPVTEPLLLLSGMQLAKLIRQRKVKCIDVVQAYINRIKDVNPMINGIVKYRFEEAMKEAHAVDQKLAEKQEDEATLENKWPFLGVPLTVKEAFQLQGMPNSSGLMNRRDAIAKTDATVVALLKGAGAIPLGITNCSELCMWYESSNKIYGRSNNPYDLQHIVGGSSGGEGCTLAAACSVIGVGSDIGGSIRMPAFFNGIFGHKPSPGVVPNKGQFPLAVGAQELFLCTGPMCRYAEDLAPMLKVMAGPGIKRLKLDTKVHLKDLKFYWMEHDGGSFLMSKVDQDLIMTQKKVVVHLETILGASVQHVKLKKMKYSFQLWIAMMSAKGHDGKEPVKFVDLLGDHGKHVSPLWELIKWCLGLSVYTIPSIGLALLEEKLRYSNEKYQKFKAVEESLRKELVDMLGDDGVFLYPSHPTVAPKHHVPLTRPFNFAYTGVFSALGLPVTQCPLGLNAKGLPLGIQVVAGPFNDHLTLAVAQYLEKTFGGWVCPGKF

SMILES | IC50 (Monoglyceride lipase) [nM] | IC50 [1] [nM] | Ratio [3] [M⁻¹ s⁻¹] | logD [5] | other results
O=C(Oc1ccc([N+](=O)[O-])cc1)N1C[C@@H]2[C@H](C1)[C@H]2c1ccn(-c2ccc(F)cc2)n1 | 24 | 18 | 2880 |  | logD [2]: 4.2
O=C(O[C@H](CCO)C(F)(F)F)N1C[C@@H]2[C@H](C1)[C@H]2c1ccn(-c2ccc(F)cc2)n1 | 582 | > 12000 | 4570 | 4.2 | CLint scaled [4]: < 12 mL/min/kg
O=C(OC[C@@H](O)C(F)(F)F)N1C[C@@H]2[C@H](C1)[C@H]2c1ccn(-c2ccc(F)cc2)n1 | 132 | > 30000 | 244 | 4 | CLint scaled [4]: 9.4 mL/min/kg
O=C(Oc1ccc([N+](=O)[O-])cc1)N1CCC(C(O)(c2ccc3c(c2)OCO3)c2ccc3c(c2)OCO3)CC1 |  | > 11000 |  | 5.1 | 
O=C(OCC(F)(F)F)N1C[C@@H]2[C@H](C1)[C@H]2c1ccn(-c2ccc(F)cc2)n1 | 445 | 970 | 103 | 4.2 | 
O=C(OC(C(F)(F)F)C(F)(F)F)N1C[C@@H]2[C@H](C1)[C@H]2c1ccn(-c2ccc(F)cc2)n1 | 1 to 1.4 | 4300 | 41700 | 5.6 | inhibition at 10 µM [6]: 58%; Ratio IC50 (Homo sapiens): 3000 to 4300; inhibition [7]: 95%; solubility kinetic [8]: < 1 µM
O=C(OC(CO)C(F)(F)F)N1C[C@@H]2[C@H](C1)[C@H]2c1ccn(-c2ccc(F)cc2)n1 (some centres not stated) | 6 | 14000 |  | 3.9 | 
O=C(O[C@@H](CO)C(F)(F)F)N1C[C@@H]2[C@H](C1)[C@H]2c1ccn(-c2ccc(F)cc2)n1 | 890 | 26000 |  | 3.9 | CLint scaled [4]: < 8 mL/min/kg
COC[C@@H](OC(=O)N1C[C@@H]2[C@H](C1)[C@H]2c1ccn(-c2ccc(F)cc2)n1)C(F)(F)F | 354 | 1940 | 110 | 4.2 | 
O=C(O[C@H](CF)C(F)(F)F)N1C[C@@H]2[C@H](C1)[C@H]2c1ccn(-c2ccc(F)cc2)n1 | 26 | 1900 | 1580 | 4.3 | Ratio IC50 (Homo sapiens): 73
CC(OC(=O)N1C[C@@H]2[C@H](C1)[C@H]2c1ccn(-c2ccc(F)cc2)n1)C(F)(F)F (some centres not stated) | 242 | > 23000 |  | 4.8 | Ratio IC50 (Homo sapiens): > 95
O=C(ON1C(=O)CCC1=O)N1C[C@@H]2[C@H](C1)[C@H]2c1ccn(-c2ccc(F)cc2)n1 | 46 | 3600 | 156 |  | inhibition (INH) (Liver carboxylesterase 1): Not Active; inhibition (INH) (Cocaine esterase): Not Active; inhibition [7]: inactive; inhibition [9]: inactive; inhibition [10]: inactive; logD [2]: 2.6
